Assay results taken from ChEMBL document CHEMBL1121772, “Synthesis and beta-lactamase inhibitory properties of 2 beta-(chloromethyl)-2 alpha-methylpenam-3 alpha-carboxylic acid 1,1-dioxide” (1981).
≈ marks a conversion by molar mass, not a printed value.

Tests used:
Assay type in all cases: functional
Staphylococcus aureus [1] = assay: Minimum inhibitory activity against Staphylococcus aureus A20309
Summary of the method: (§1)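 MICs by agar dilution: organisms were inoculated onto drug-containing agar plates with a multipoint replicating device.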

Escherichia coli [2] = assay: Minimum inhibitory activity against Escherichia coli A21223; summary of the method: as §1
Escherichia coli [3] = assay: Minimum inhibitory activity against Escherichia coli A9675; summary of the method: as §1
Staphylococcus aureus [4] = assay: Minimum inhibitory activity against Staphylococcus aureus A15091; summary of the method: as §1
Mus musculus [5] = species on record: Mus musculus; assay: Beta-lactamase inhibitory activity against Staphylococcus aureus A20379 using oral mouse protection test in mice; conditions: read-out: PD50
Summary of the method: (§2)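 Challenge organisms suspended in mucin (2 or 4%) and injected ip into 18-24 g Swiss-Webster (ICR strain) mice. Oral treatment given at 0 and 2 h postchallenge. Observation ran 5 days, and PD50 was calculated by the Spearman-Karber method.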

Staphylococcus aureus [6] = assay: Minimum inhibitory activity against Staphylococcus aureus A9606; summary of the method: as §1
Mus musculus [7] = species on record: Mus musculus; assay: Beta-lactamase inhibitory activity against Escherichia coli A21223 using oral mouse protection test in mice; conditions: read-out: PD50; summary of the method: as §2
Mus musculus [8] = species on record: Mus musculus; assay: Beta-lactamase inhibitory activity against Staphylococcus aureus A9606 using oral mouse protection test in mice; conditions: for ED50: Mus musculus, po, read-out: PD50; summary of the method: as §2
Mus musculus [9] = species on record: Mus musculus; assay: Beta-lactamase inhibitory activity against Staphylococcus aureus A15091 using oral mouse protection test in mice; conditions: read-out: PD50; summary of the method: as §2
[10] = molecular target: Beta-lactamase (Staphylococcus aureus) (UniProt P00807); assay: Beta-lactamase inhibitory activity from Staphylococcus aureus A9606 and minimum protective concentration was reported
Sequence of Beta-lactamase (Staphylococcus aureus) (P00807 whole entry): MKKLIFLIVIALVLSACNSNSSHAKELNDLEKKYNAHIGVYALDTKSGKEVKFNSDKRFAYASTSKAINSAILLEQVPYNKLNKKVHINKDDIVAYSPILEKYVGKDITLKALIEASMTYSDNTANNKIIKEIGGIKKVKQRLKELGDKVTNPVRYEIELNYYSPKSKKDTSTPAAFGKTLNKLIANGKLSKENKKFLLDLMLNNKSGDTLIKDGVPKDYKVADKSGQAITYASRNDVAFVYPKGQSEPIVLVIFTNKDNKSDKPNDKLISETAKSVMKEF

[11] = molecular target: Beta lactamase TEM-1 (Klebsiella pneumoniae) (UniProt Q7B899); assay: Beta-lactamase inhibitory activity from Klebsiella pneumoniae A20634(TEM) and minimum protective concentration was reported
Sequence of Beta lactamase TEM-1 (Klebsiella pneumoniae) (Q7B899 as listed by the source): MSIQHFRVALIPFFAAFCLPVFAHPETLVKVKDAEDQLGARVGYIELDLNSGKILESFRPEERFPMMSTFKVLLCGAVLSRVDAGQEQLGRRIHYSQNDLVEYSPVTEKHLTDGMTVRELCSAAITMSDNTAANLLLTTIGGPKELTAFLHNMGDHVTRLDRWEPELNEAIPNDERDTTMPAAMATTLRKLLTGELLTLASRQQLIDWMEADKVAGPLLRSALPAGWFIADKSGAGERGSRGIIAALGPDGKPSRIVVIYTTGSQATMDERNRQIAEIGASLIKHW

[12] = molecular target: Metallo-beta-lactamase type 2 (Bacteroides fragilis) (UniProt P25910); assay: Beta-lactamase inhibitory activity from […] A-22,695 and minimum protective concentration was reported
Sequence of Metallo-beta-lactamase type 2 (Bacteroides fragilis) (P25910 whole entry): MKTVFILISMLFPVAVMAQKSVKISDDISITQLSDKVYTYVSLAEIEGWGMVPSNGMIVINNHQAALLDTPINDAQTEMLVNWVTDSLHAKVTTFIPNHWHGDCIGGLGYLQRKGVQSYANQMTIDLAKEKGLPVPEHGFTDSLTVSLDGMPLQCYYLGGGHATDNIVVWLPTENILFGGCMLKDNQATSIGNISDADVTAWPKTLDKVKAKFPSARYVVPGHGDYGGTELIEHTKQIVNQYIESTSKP

SMILES | MIC (Staphylococcus aureus [1]) | MIC (Escherichia coli [2]) | MIC (Escherichia coli [3]) | MIC (Staphylococcus aureus [4]) | ED50 (Mus musculus [5]) | MIC (Staphylococcus aureus [6]) | ED50 (Mus musculus [7]) | ED50 (Mus musculus [8]) | ED50 (Mus musculus [9]) | MPC [10] | MPC [11] | MPC [12] | PD50 (Mus musculus [8])
CC1(C)S[C@@H]2[C@H](NC(=O)[C@H](N)c3ccc(O)cc3)C(=O)N2[C@H]1C(=O)O.CC1(C)[C@H](C(=O)O)N2C(=O)C[C@H]2S1(=O)=O | 4 µg/mL | 4 µg/mL | 4 µg/mL | 2 µg/mL | 21 mg/kg | 2 µg/mL | 46 mg/kg | 15 mg/kg | 160 mg/kg |  |  |  | 
CC1(C)S[C@@H]2[C@H](NC(=O)[C@H](N)c3ccc(O)cc3)C(=O)N2[C@H]1C(=O)O.O=C(O)[C@H]1/C(=C/CO)O[C@@H]2CC(=O)N21 | 2 µg/mL | 8 µg/mL | 2 µg/mL | 2 µg/mL |  | 2 µg/mL |  |  |  |  |  |  | 
COc1cccc(OC)c1C(=O)N[C@@H]1C(=O)N2[C@@H](C(=O)O)C(C)(C)S(=O)(=O)[C@H]12 |  |  |  |  |  |  |  |  |  | > 100 µg/mL | 125 µg/mL |  | 
CC1(C)[C@H](C(=O)O)N2C(=O)C[C@H]2S1(=O)=O [SULBACTAM] | > 125 µg/mL | > 125 µg/mL | 125 µg/mL (≈ 536 µM) | > 125 µg/mL | > 200 mg/kg | > 125 µg/mL | > 200 mg/kg |  | > 200 mg/kg | 12.5 µg/mL | 1.6 µg/mL | 12.5 µg/mL | > 200 mg/kg
O=C(O)[C@H]1/C(=C/CO)O[C@@H]2CC(=O)N21 [CLAVULANIC ACID] | 32 µg/mL (≈ 161 µM) | 32 µg/mL (≈ 161 µM) | 32 µg/mL (≈ 161 µM) | 32 µg/mL (≈ 161 µM) |  | 32 µg/mL (≈ 161 µM) |  |  |  | 0.4 µg/mL | 0.1 µg/mL | 6.3 µg/mL | 
CC1(C)S[C@@H]2[C@H](NC(=O)[C@H](N)c3ccc(O)cc3)C(=O)N2[C@H]1C(=O)O.C[C@]1(CCl)[C@H](C(=O)[O-])N2C(=O)C[C@H]2S1(=O)=O.[K+] [AMOXACILLIN +BL-P2013] | 2 µg/mL | 2 µg/mL | 2 µg/mL | 1 µg/mL | 34 mg/kg | 1 µg/mL | 16 mg/kg | 24 mg/kg | 72 mg/kg |  |  |  | 
CC1(C)C(C(=O)O)N2C(=O)C(Cl)C2S1(=O)=O (stereo not drawn) |  |  |  |  |  |  |  |  |  | > 100 µg/mL | 25 µg/mL |  | 
CC1(C)S[C@@H]2[C@H](NC(=O)[C@H](N)c3ccc(O)cc3)C(=O)N2[C@H]1C(=O)O [AMOXICILLIN] | 125 µg/mL (≈ 342 µM) | 125 µg/mL (≈ 342 µM) | 63 µg/mL (≈ 172 µM) | > 125 µg/mL | > 200 mg/kg | > 125 µg/mL | > 200 mg/kg | > 800 mg/kg | > 800 mg/kg |  |  |  | 
C[C@]1(CCl)[C@H](C(=O)[O-])N2C(=O)C[C@H]2S1(=O)=O.[K+] [BL-P2013] | 125 µg/mL | > 125 µg/mL | > 125 µg/mL | 125 µg/mL | > 200 mg/kg | 125 µg/mL | > 200 mg/kg | > 200 mg/kg | > 200 mg/kg | 3.1 µg/mL | 3.1 µg/mL | 12.5 µg/mL | 
